Legend:
[1] = system: HCT-116; assay: Growth inhibition of human HCT116 cells after 48 hrs by MTT assay; type: functional, cell-based; conditions: HCT-116, 48 h
Procedure, shortened: (§1)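 MTT assay: log-phase cells plated at 5 × 10³/well for 24 h, then exposed to a range of test concentrations for 48 h. MTT (5 mg/mL) added for 4 h, formazan dissolved in DMSO, absorbance read at 570 nm. IC50 is the concentration giving 50% growth inhibition, from dose-response curves; at least three independent experiments, mean ± SE.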

[2] = system: A549; assay: Growth inhibition of human A549 cells after 48 hrs by MTT assay; type: functional, cell-based; conditions: A549, 48 h
[3] = system: RKO; assay: Growth inhibition of human RKO cells after 48 hrs by MTT assay; type: functional, cell-based; procedure, shortened: as §1
[4] = system: HepG2; assay: Growth inhibition of human HepG2 cells after 48 hrs by MTT assay; type: functional, cell-based; conditions: HepG2, 48 h; procedure, shortened: as §1
[5] = system: MDA-MB-231; assay: Growth inhibition of human MDA-MB-231 cells after 48 hrs by MTT assay; type: functional, cell-based; conditions: MDA-MB-231, 48 h; procedure, shortened: as §1
[6] = system: LoVo; assay: Growth inhibition of human LoVo cells after 48 hrs by MTT assay; type: functional, cell-based; procedure, shortened: as §1
[7] = system: A549/CDDP; assay: Growth inhibition of human A549/CDDP cells after 48 hrs by MTT assay; type: functional, cell-based; procedure, shortened: as §1
[8] = Growth inhibition of human HepG2/DOX cells after 48 hrs by MTT assay; type: functional, cell-based; procedure, shortened: as §1
[9] = Resistance factor, ratio of IC50 for human A549/CDDP cells to IC50 for human A549 cells; type: functional
Procedure, shortened: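 MTT assay: log-phase cells were seeded at 5 × 10³/well for 24 h, then exposed to a concentration series for 48 h. MTT (5 mg/mL) was added for 4 h, formazan was dissolved in DMSO, and A570 was read. IC50 values came from dose–response curves of at least three independent experiments. Resistance factor = IC50 in the resistant line / IC50 in the parental sensitive line.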

Compound | IC50 [1] | IC50 [2] | IC50 [3] | IC50 [4] | IC50 [5] | IC50 [6] | IC50 [7] | IC50 [8] | Ratio IC50 [9]
COc1ccc(N(C)c2nc(C)nc3ccccc23)cc1OCCCC[Se]C#N | 512 nM | 1200 nM | 1360 nM | 6460 nM | 1350 nM | 882 nM |  |  | 
COc1ccc(N(C)c2nc(C)nc3ccccc23)cc1C(=O)OCCCCC[Se]C#N | 551 nM | 592 nM | 356 nM | 667 nM | 851 nM | 714 nM |  |  | 
COc1ccc(N(C)c2nc(C)nc3ccccc23)cc1[Se]C#N | 34 nM | 49 nM | 47 nM | 59 nM | 52 nM | 73 nM |  |  | 
C[Se]c1ccc(N(C)c2nc(C)nc3ccccc23)cc1C | 3 nM | 2 nM | 8 nM | 6 nM | 7 nM | 9 nM |  |  | 
COc1ccc(N(C)c2nc(C)nc3ccccc23)cc1OCC[Se]C#N | 18 nM | 13 nM | 27 nM | 14 nM | 13 nM | 19 nM |  |  | 
COc1ccc(N(C)c2nc(C)nc3ccccc23)cc1C(=O)OCCC[Se]C#N | 720 nM | 250 nM | 1140 nM | 340 nM | 1180 nM | 854 nM |  |  | 
COc1ccc(N(C)c2nc(C)nc3ccccc23)cc1OCCN | 198 nM | 122 nM | 343 nM | 343 nM | 682 nM | 421 nM |  |  | 
COc1ccc(N(C)c2nc(C)nc3ccccc23)cc1C(=O)OCCCCCC[Se]C#N | 1990 nM | 488 nM | 1990 nM | 2650 nM | 2210 nM | 1050 nM |  |  | 
COc1ccc(N(C)c2nc(C)nc3ccccc23)cc1OCCC[Se]C#N | 852 nM | 382 nM | 799 nM | 1040 nM | 815 nM | 921 nM |  |  | 
COc1ccc(N(C)c2nc(C)nc3ccccc23)cc1C(=O)NCC[Se]C#N | 313 nM | 187 nM | 1170 nM | 179 nM | 1250 nM | 561 nM |  |  | 
C[Se]c1ccc(N(C)c2nc(C)nc3ccccc23)cc1Cl | 5 nM | 2 nM | 4 nM | 4 nM | 7 nM | 3 nM |  |  | 
COc1ccc(N(C)c2nc(C)nc3ccccc23)cc1C(=O)OCC[Se]C#N | 951 nM | 353 nM | 2390 nM | 890 nM | 1480 nM | 2960 nM |  |  | 
COc1ccc(N(C)c2nc(C)nc3ccccc23)cc1OCCCCCC[Se]C#N | 6180 nM | 5520 nM | 1540 nM | 4890 nM | 3550 nM | 8580 nM |  |  | 
COc1ccc(N(C)c2nc(C)nc3ccccc23)cc1OCCCCC[Se]C#N | 256 nM | 2440 nM | 3560 nM | 5210 nM | 4410 nM | 5210 nM |  |  | 
Cc1nc(N(C)c2ccc([Se]C#N)c(F)c2)c2ccccc2n1 | 20 nM | 4 nM | 8 nM | 37 nM | 6 nM | 13 nM |  |  | 
[2H]C([2H])([2H])c1nc(N(C)c2ccc([Se]C#N)cc2)c2ccccc2n1 | 10 nM | 7 nM | 11 nM | 21 nM | 11 nM | 14 nM |  |  | 
COc1ccc(N(C)c2nc(C)nc3ccccc23)cc1C[Se]C#N | 113 nM | 98 nM | 316 nM | 1110 nM | 153 nM | 277 nM |  |  | 
Cc1nc(N(C)c2ccc([Se]C#N)c(C)c2)c2ccccc2n1 | 13 nM | 8 nM | 17 nM | 9 nM | 16 nM | 19 nM |  |  | 
COc1ccc(/C=C\c2cc(OC)c(OC)c(OC)c2)cc1O [COMBRETASTATIN A4] |  |  |  | 9 nM |  |  | 17 nM | 27 nM | 
Cc1nc(N(C)c2ccc([Se]C#N)c(Cl)c2)c2ccccc2n1 | 12 nM | 7 nM | 11 nM | 12 nM | 9 nM | 12 nM |  |  | 
Cc1nc(N(C)c2ccc(OCC[Se]C#N)cc2)c2ccccc2n1 | 2290 nM | 893 nM | 652 nM | 1680 nM | 317 nM | 547 nM |  |  | 
[2H]C([2H])([2H])c1nc(N(C)c2ccc([Se]C)cc2)c2ccccc2n1 | 3 nM | 3 nM | 8 nM | 5 nM | 9 nM | 5 nM |  |  | 
COc1ccc(N(C)c2nc(C)nc3ccccc23)cc1C(=O)OCCCC[Se]C#N | 662 nM | 155 nM | 1020 nM | 975 nM | 554 nM | 1080 nM |  |  | 
COc1ccc(N(C)c2nc(C)nc3ccccc23)cc1[Se]C | 28 nM | 11 nM | 11 nM | 17 nM | 10 nM | 3 nM |  |  | 
CN(c1ccc([Se]C#N)cc1)c1nc(C2CC2)nc2ccccc12 | 62 nM | 12 nM | 51 nM | 41 nM | 29 nM | 11 nM |  |  | 
C[Se]c1ccc(N(C)c2nc(C3CC3)nc3ccccc23)cc1 | 15 nM | 13 nM | 21 nM | 32 nM | 18 nM | 11 nM |  |  | 
COc1cccc2c1C(=O)c1c(O)c3c(c(O)c1C2=O)C[C@@](O)(C(=O)CO)C[C@@H]3O[C@H]1C[C@H](N)[C@H](O)[C@H](C)O1 [DOXORUBICIN] |  | 2900 nM |  | 1890 nM |  |  | 4590 nM | > 10000 nM | 1.58

Source: ChEMBL document CHEMBL4020840, “Synthesis and Biological Evaluation of Selenium-Containing 4-Anilinoquinazoline Derivatives as Novel Antimitotic Agents” (J Med Chem, 2018)
